Measured values gathered from unrelated publications.
Effect on: binding
PIKFYVE: 1-phosphatidylinositol 3-phosphate 5-kinase (PIKFYVE, Homo sapiens, UniProt Q9Y2I7)
UCK2: Uridine-cytidine kinase 2 (UCK2, Homo sapiens, UniProt Q9BZX2)
mnmE: mnmE (Escherichia coli, UniProt P25522)
PIK3CB: Phosphatidylinositol 4,5-bisphosphate 3-kinase catalytic subunit beta isoform (PIK3CB, Homo sapiens, UniProt P42338)

| Compound | target | method | pH | setting | Kd [µM] |
| --- | --- | --- | --- | --- | --- |
| CCCOc1ccc2[nH]c(C)c(/C=C/C(=O)c3ccncc3)c2c1 | PIKFYVE | competition with immobilised ligand | – | – | 0.0065 |
| [N-]=[N+]=N[C@@H]1[C@H](O)[C@@H](CO)O[C@H]1n1ccc(=O)[nH]c1=O | UCK2 | fluorescence | – | – | 0.0134 |
| CN1c2c([nH]c(N)nc2=O)NC[C@@H]1CNc1ccc(C(=O)N[C@@H](CCC(=O)O)C(=O)O)cc1 | mnmE | ITC | pH 7.5 | – | 1.1 |
| Cc1ncsc1-c1ccc([C@H](C)NC(=O)[C@@H]2C[C@@H](O)CN2C(=O)[C@@H](NC(=O)CCCCCC(=O)N2CCC3(CC2)CCN(c2cncc(Nc4ncc(Cl)c(-c5cccc(-c6ccccc6)c5)n4)c2)C3=O)C(C)(C)C)cc1 | Phosphatidylinositol 5-phosphate 4-kinase type-2 beta (PIP4K2B, Homo sapiens, UniProt P78356) | – | – | – | > 10 |
| CCC(=O)N1CCC(C(=O)NCC(=O)N2CCN(c3nc(-c4cnc(N)nc4C(F)F)nc(N4CCOCC4)n3)CC2)CC1 | PIK3CB | – | – | – | 0.00071 |
| COc1ccc2[nH]c(C)c(/C=C/C(=O)c3ccncc3)c2c1 | PIKFYVE | competition with immobilised ligand | – | – | 0.0069 |
| c1cncc(-c2cccc(Nc3nccc(NC4CCCCC4)n3)c2)c1 | Interleukin-1 receptor-associated kinase 3 (IRAK3, Homo sapiens, UniProt Q9Y616) | competition with immobilised ligand | – | – | 1.4 |
| [N-]=[N+]=N[C@@H]1[C@H](O)[C@@H](CO)O[C@H]1n1ccc(N)nc1=O | UCK2 | fluorescence | – | – | 0.0178 |
| Nc1ncnc2c1ncn2[C@@H]1O[C@H](COP(=O)(O)OP(=O)(O)OC[C@H]2OC(O)[C@H](O)[C@@H]2O)[C@@H](O)[C@H]1O (stereo partly shown) | NAD-dependent histone deacetylase SIR2 (Saccharomyces cerevisiae S288c, UniProt P06700) | SPR | – | – | 2.95 |
| Nc1nc(=O)c2c([nH]1)NC[C@@H](CNc1ccc(C(=O)N[C@@H](CCC(=O)O)C(=O)O)cc1)N2C=O | mnmE | ITC | pH 7.5 | – | 0.2 |
| CO[C@H]1O[C@H](CO)[C@@H](O)[C@H](O)[C@@H]1O | ZG16 (Homo sapiens, UniProt O60844) | NMR | – | – | 15000 |
| Cc1cc2nc3c(=O)[nH]c(=O)nc-3n(C[C@H](O)[C@H](O)[C@H](O)COP(=O)(O)OP(=O)(O)OC[C@H]3O[C@@H](n4cnc5c(N)ncnc54)[C@H](O)[C@@H]3O)c2cc1C | LRP1 (Homo sapiens, UniProt Q07954) | – | – | lysate | 43.9 |
| COc1ccc2[nH]c(C(=O)O)c(/C=C/C(=O)c3ccncc3)c2c1 | PIKFYVE | competition with immobilised ligand | – | – | 0.046 |
| C=CC(=O)N1CCC(C(=O)N(C)CC(=O)N2CCN(c3nc(-c4cnc(N)nc4C(F)F)nc(N4CCOCC4)n3)CC2)CC1 | PIK3CB | – | – | – | 0.0036 |
| Nc1nc2c(c(=O)[nH]1)N1CN(c3ccc(C(=O)N[C@@H](CCC(=O)O)C(=O)O)cc3)C[C@H]1CN2 | mnmE | ITC | pH 7.5 | – | 0.31 |
| O=C(O)c1cccc(Nc2cc(N3CCCCCC3)c3noc4c3c2C(=O)c2ccccc2-4)c1 | Urokinase plasminogen activator surface receptor (Homo sapiens, UniProt Q03405) | – | – | – | 0.19 |
